ChEMBL document CHEMBL4130549, “Synthesis and bioactivities study of new antibacterial peptide mimics: The dialkyl cationic amphiphiles” (Eur J Med Chem, 2018)

Legend:
Staphylococcus aureus [1] = assay: Ratio of MIC for Staphylococcus aureus ATCC 29213 after 20 serial passages to MIC for Staphylococcus aureus ATCC 29213; format: functional
Method in brief: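 Sub-MIC serial passaging: after an initial broth microdilution MIC, cells grown at MIC/2 were transferred into a new MIC assay after each 24 h incubation, for 20 passages. MIC was plotted against days to follow resistance development. Passaging controls were norfloxacin for S. aureus and colistin for E. coli.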

Escherichia coli = assay: Antibacterial activity against Escherichia coli; format: functional
Method in brief: (§1)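 Broth microdilution per CLSI in cation-adjusted Mueller-Hinton broth; 4-6 h cultures (~10⁸ CFU/mL) diluted to ~10⁶ CFU/mL and mixed 1:1 with twofold dilutions of water-dissolved compound (256 to 0.5 µg/mL). Incubated 16-20 h at 37 °C; MIC read visually. Each concentration run in duplicate, whole experiment repeated at least twice. MRSA, KPC and NDM-1 strains were clinical isolates.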

Enterococcus faecalis = assay: Antibacterial activity against Enterococcus faecalis; format: functional; method in brief: as §1
Staphylococcus aureus [2] = assay: Antibacterial activity against methicillin-resistant Staphylococcus aureus; format: functional
[3] = Hemolytic activity in sheep RBC; format: ADME, cell-based, Ovis aries, Erythrocyte; conditions: sheep red blood cells (erythrocytes)
Method in brief: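 Sheep RBCs suspended at 5% in PBS; 150 µL added to 50 µL compound dilutions (5120 to 10 µg/mL series). Incubated 1 h at 37 °C, then centrifuged; supernatant absorbance read at 540 nm. Lysis (%) = (A−A0)/(Atotal−A0)×100, with untreated 5% RBC as A0 and 0.1% Triton X-100 as total.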

Staphylococcus aureus [4] = assay: Antibacterial activity against Staphylococcus aureus; format: functional; method in brief: as §1

Row | Compound | Ratio (Staphylococcus aureus [1]) | MIC (Escherichia coli) | MIC (Enterococcus faecalis) | MIC (Staphylococcus aureus [2]) | HC50 [3] | MIC (Staphylococcus aureus [4])
1 | CCn1cc(C(=O)O)c(=O)c2cc(F)c(N3CCNCC3)cc21 [NORFLOXACIN] | 256 |  |  |  |  | 
2 | H-GIGKFLKKAKKFGKAFVKLLKK-NH2 |  | 16 to 32 µg/mL | 64 µg/mL | 16 to 32 µg/mL | 120 µg/mL | 8 to 16 µg/mL
